Published values pooled from the literature.
Protocols differ between the studies behind these lines.
Target: 5-hydroxytryptamine receptor 3A (HTR3A, Homo sapiens, UniProt P46098)
Tested at: 10 µM
Sequence (P46098 24-478, as in one of the studies): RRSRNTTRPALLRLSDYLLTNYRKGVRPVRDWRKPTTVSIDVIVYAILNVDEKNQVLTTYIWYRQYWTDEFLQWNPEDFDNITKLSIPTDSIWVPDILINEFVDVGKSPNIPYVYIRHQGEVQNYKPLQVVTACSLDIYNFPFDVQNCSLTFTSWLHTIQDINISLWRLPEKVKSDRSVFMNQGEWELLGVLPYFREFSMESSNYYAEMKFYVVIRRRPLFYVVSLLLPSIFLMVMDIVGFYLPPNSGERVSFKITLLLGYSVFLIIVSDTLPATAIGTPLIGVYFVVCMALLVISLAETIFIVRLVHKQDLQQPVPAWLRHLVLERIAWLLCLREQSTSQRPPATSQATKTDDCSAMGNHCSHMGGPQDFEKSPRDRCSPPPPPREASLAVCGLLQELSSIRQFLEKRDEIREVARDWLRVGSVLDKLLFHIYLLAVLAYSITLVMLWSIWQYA

Cn1cncc1[C@@](O)(COc1ccc(C#N)cc1-c1ccc(OC(F)(F)F)cc1)c1ccc(C#N)cc1  inhibition (cell-free assay): -0.62%
C[C@H](C(=O)N[C@H]1COc2ccccc2[C@@H]1S(C)(=O)=O)c1ccc(F)cc1  inhibition (cell-free assay): 6%
Nc1ncc(-c2nc(N3CCOCC3)nc(N3CCOCC3)n2)c(C(F)F)n1  remaining signal (cell-free assay): 100%
COc1ccc(N=Nc2ccc3[nH]cc(CCN(C)C)c3c2)cc1  inhibition (ligand displacement; radioligand): < 50%
Cc1c(N2CCNCC2)nc2ccc(Br)cc2c1C(=O)NC[C@H](CCC(=O)O)c1ccccc1Cl  inhibition (cell-free assay): 86%
Clc1ccc2c(C3CCN(CCc4c[nH]c5ccccc45)CC3)c[nH]c2c1  inhibition (ligand displacement; radioligand): 38%
CCN(CC)CCCC[C@H](NC(=O)[C@H](CC(C)C)NC(=O)[C@H](C)NC(=O)[C@H](Cc1ccccc1)NC(=O)c1ccc(C(C)(C)C)cc1)C(=O)N[C@@H](CO)C(=O)OC  inhibition (ligand displacement; radioligand): -21%
COc1cc2c3c(c1OC)-c1cc4c(cc1CC3N(C)CC2)OCO4 (racemic)  inhibition (ligand displacement; radioligand): 44.6%
CC(C)Cn1cnc2c(N)nc3ccccc3c21  inhibition (ligand displacement; radioligand): 8%
c1ccc(C(NCCNC(c2ccccc2)c2ccccc2)c2ccccc2)cc1  inhibition (cell-free assay): -16%
CC(C)N1CCC[C@H]1CNC(=O)c1cn(C2CCCC2)c(=O)c2c1c1ccccc1n2C  inhibition (ligand displacement; radioligand): -4%
